In PubChem BioAssay:
Calls of active or inactive are those of the source.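 Rule for the calls, unless noted: active = inhibition at or above 50% relative to wild type and mutant plate controls; inactive = inhibition below 50%.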

Key:
[1] = inhibitors of TNFa-induced NFkB p65 translocation, primary screen, imaging, HUVEC, MLSMR starter and 10KST1 sets (AID 438;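 active = inhibition above 20% together with a positive visual image hit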;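 note: compound added about 3h40 before a 20 min TNFalpha stimulation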;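 for inhibition: signal is the nuclear over cytoplasmic p65 intensity ratio per well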); details: HUVEC TNFa-induced p65 nuclear translocation; cell count: measured here: nuclei count (cytotoxicity indicator), at 2.08 µM; inhibition: at 2 µM, stronger effect = higher value, 0% TNFa-plus-vehicle, 100% no-TNFa wells
[2] = inhibitors of E-selectin induction by TNFa, primary screen, imaging, HUVEC, immunofluorescence, MLSMR starter and 10KST1 sets (AID 487;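 active = visually confirmed hit in the image check and inhibition above 20%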;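 for inhibition: signal is fraction of cell area covered by stained E-selectin grains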;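 for nuclei count: 100% = median nuclei count of all wells on the same plate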); details: HUVEC TNFalpha-induced E-selectin immunofluorescence imaging, at 2 µM; inhibition: stronger effect = higher value; nuclei count: measured here: cell number, toxicity
[3] = DUSP6 inhibitors restoring Erk phosphorylation by chemical complementation, primary imaging in DUSP6-transfected HeLa (AID 609;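 active = compounds giving at least 50% inhibition in the cell-based MKP-3 phosphatase rescue imaging test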;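 for inhibition: phospho-Erk level distribution per well compared with pooled transfected vehicle control wells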); details: HeLa MKP-3 transfected, phospho-Erk imaging KS statistic, at 10 µM, cells stimulated with TPA for 15 min
[4] = target: Dual specificity protein phosphatase 6 (Homo sapiens) (UniProt Q16828); test: as above; details: HeLa MKP-3 transfected, phospho-Erk imaging KS statistic; at 10 µM; stronger effect = higher value; cells stimulated with TPA for 15 min
Chain of Dual specificity protein phosphatase 6 (Homo sapiens) (Q16828 whole entry, looked up): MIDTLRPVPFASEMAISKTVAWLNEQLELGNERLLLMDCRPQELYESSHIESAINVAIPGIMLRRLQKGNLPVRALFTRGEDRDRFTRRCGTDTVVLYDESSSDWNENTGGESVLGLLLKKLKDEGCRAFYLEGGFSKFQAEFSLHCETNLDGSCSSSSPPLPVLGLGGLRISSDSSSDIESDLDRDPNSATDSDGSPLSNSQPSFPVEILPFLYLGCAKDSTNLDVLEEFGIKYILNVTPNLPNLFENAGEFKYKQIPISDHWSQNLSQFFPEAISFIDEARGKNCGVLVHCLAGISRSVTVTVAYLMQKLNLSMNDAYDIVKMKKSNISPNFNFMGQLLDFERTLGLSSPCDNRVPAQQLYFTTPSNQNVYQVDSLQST

[5] = target: Voltage-gated potassium channel subunit beta-2 (Rattus norvegicus) (UniProt P62483); test: KvBeta enzyme negative modulators, primary screen, biochemical, NADPH fluorescence (AID 622;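 active = fluorescence slope higher than the sample average by over 3 SD, cut at about -0.22 in these data, passing the limit was not always enough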;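 note: slope of raw intensity against log time taken from 70 to 1610 s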); details: recombinant KvBeta, 4-cyanobenzaldehyde reduction, at 10 µM, stronger effect = higher value
Chain of Voltage-gated potassium channel subunit beta-2 (Rattus norvegicus) (P62483 whole entry, looked up): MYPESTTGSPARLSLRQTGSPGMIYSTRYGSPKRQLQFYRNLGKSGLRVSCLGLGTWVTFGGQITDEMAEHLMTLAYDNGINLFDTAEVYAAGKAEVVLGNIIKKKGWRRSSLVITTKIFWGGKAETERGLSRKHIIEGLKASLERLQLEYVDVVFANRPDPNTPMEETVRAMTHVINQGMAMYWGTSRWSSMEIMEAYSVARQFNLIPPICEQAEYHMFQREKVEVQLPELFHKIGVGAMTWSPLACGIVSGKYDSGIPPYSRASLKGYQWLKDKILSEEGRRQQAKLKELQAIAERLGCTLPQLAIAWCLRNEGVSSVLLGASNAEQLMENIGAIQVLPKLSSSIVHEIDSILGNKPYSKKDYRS

[6] = target: Voltage-gated potassium channel subunit beta-2 (Rattus norvegicus) (UniProt P62483); test: KvBeta positive modulators, primary screen, biochemical, NADPH fluorescence (AID 623;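 active = NADPH fluorescence slope more negative than the mean of all samples by about 3 SD, 99.7% confidence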;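 note: fluorescence intensity change per second fitted from 20 to 320 s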); details: Recombinant KvBeta, NADPH fluorescence decrease slope, 10 min; at 10 µM; stronger effect = lower value
[7] = target: Muscarinic acetylcholine receptor M4 (Homo sapiens) (UniProt P08173); test: compounds altering M4/GIRK thallium flux, either direction, primary screen, M4 allosteric agonist project, cell-based, HEK293 M4/GIRK, BTC-AM (AID 625;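 active = fluorescence slope after compound addition differing from the mean of all tested samples at 99.7% confidence, mostly higher but some lower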;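 note: thallium influx through GIRK channels coupled to M4 in HEK293 cells with BTC-AM dye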); details: at 10 µM, actives lie on both sides
Chain of Muscarinic acetylcholine receptor M4 (Homo sapiens) (P08173 whole entry, looked up): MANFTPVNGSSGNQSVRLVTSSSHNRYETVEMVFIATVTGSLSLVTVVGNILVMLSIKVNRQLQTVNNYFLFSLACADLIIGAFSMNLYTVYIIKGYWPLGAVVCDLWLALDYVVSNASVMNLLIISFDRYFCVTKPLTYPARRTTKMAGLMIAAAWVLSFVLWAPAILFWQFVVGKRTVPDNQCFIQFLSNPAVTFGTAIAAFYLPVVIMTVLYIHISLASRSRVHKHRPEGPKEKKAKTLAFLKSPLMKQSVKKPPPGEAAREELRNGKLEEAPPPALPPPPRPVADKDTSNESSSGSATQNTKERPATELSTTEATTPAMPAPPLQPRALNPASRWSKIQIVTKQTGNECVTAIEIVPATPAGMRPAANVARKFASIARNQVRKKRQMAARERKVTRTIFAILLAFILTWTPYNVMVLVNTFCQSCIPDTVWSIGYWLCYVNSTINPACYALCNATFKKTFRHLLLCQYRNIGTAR
In short: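 assay system = HEK293 cells with M4 receptor and GIRK channels | medium = pH 7.3 thallium assay buffer | doses = 10 µM final, single point | timing = cells overnight at 37 °C, BTC-AM loading 1 h, reads 2 min total | signal = BTC-AM fluorescence, 1 Hz kinetic reads | read-out = post-addition slope, 15–24 s, of baseline-normalized fluorescence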

[8] = inhibitors of larval lipid processing in zebrafish, primary screen, whole organism, PED6 fluorescence, gall bladder and intestine (AID 686;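 active = a full or partial loss of lipid-probe fluorescence in the fish gall bladder, intestine or both, judged by eye; inactive = no fluorescence loss, or compound toxic to the fish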;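 note: larvae 5 to 7 days old with five fish per well; signal comes from phospholipase A2 cleavage of quenched PED6 carried via bile; overnight exposure to compound and PED6 before scoring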); details: Zebrafish larvae PED6 lipid processing, fluorescence scoring; screened at 20 µM (by protocol)
In short: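 Also added: quenched phospholipase substrate PED6, 100 nM final, ingested by larvae; System: zebrafish larvae, 5-7 d; Quantity: 5 larvae per well; Compound: 20 µM single dose; Schedule: overnight compound and PED6 incubation; Read-out: visual per-well fluorescence inhibition score; Measured by: By-eye fluorescence microscopy; Medium: E3.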

[9] = inhibitors of Chlamydomonas gravitaxis, primary screen, whole organism, Chlamydomonas reinhardtii, WT vs cilia-less mutant, absorbance, 96-well (AID 463189); details: OD600 absorbance, 2 days, at 10 µM, stronger effect = higher value;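 note: 0% = wild type cc124 cells in DMSO and 100% = ciliumless bld1 mutant cells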
[10] = measured here: cell density z-score
[11] = measured here: nuclear c-Myc green intensity z-score
[12] = measured here: nuclear pErk red intensity z-score, stronger effect = higher value

| Compound | cell count [1] | inhibition [1] | inhibition [2] | nuclei count [2] [%] | z-score [3, 10] | z-score [3, 11] | z-score [3, 12] | inhibition [4] | fluorescence slope [5] | NADPH fluorescence slope [6] | fluorescence slope [7] | outcome [8] | inhibition [9] |
| --- | --- | --- | --- | --- | --- | --- | --- | --- | --- | --- | --- | --- | --- |
| COC(=O)c1cc(Br)c(=O)n(-c2cc(C)on2)c1 | 650 | -3.9% (inactive) | 23.3% (inactive) | 115 | -0.164 | -1.68 | 0.836 | -2.91% (inactive) | -0.438 (inactive) | -1.4e-05 (inactive) | 0.00456 (inactive) | inactive | 8.55% (inactive) |
| C=CCN1C(=O)CC(C(=O)NC)SC1=Nc1ccc(C(=O)OCC)cc1 (configuration not stated) | 634 | 12.2% (inactive) | -19.2% (inactive) | 105 | -0.632 | 0.636 | -0.397 | -2.09% (inactive) | -0.407 (inactive) | -5.9e-05 (inactive) | 0.00387 (inactive) | inactive | 6.38% (inactive) |
| COc1cccc(C(=O)Nc2ccc(-c3nnc(-c4ccco4)o3)cc2)c1 | 684 | 6.3% (inactive) | 25.7% (inactive) | 158 | -0.186 | 0.958 | -0.649 | 1.63% (inactive) | -0.476 (inactive) | -4.6e-05 (inactive) | 0.00624 (inactive) | inactive | -6.98% (inactive) |
| CCOC(=O)c1c(C)n(C)c2ccc(OC)c(NC(=O)CN3CCC4(CC3)OCCO4)c12 | 690 | -4.9% (inactive) | -157% (inactive) | 178 | 0.288 | 0.471 | 0.00411 | -10.1% (inactive) | -0.44 (inactive) | -4.5e-05 (inactive) | 0.00438 (inactive) | inactive | -0.554% (inactive) |
| O=C1C(=O)N(Cc2cccnc2)C(c2ccccn2)/C1=C(/O)c1ccc(Br)cc1 (configuration not stated) | 486 | -5.3% (inactive) | -24.5% (inactive) | 156 | 1.28 | -0.786 | -0.613 | 4.37% (inactive) | -0.457 (inactive) | -4.3e-05 (inactive) | 0.00516 (inactive) | inactive | -1.46% (inactive) |
| CC1(C)C2CCC1(C)C(NC(=O)CCN1CCCCC1)C2 (configuration not stated) | 570 | -3.7% (inactive) | -89.2% (inactive) | 163 | 0.233 | 1.96 | 0.463 | 5.95% (inactive) | -0.4 (inactive) | -4.2e-05 (inactive) | 0.00508 (inactive) | inactive | 55.5% (active) |
| O=C(C1=C(O)C(=O)N(CCCN2CCOCC2)C1c1ccccn1)c1cc2ccccc2o1 (configuration not stated) | 558 | -4.5% (inactive) | 55.2% (inactive) | 95.5 | 0.823 | 0.459 | -0.11 | 12.7% (inactive) | -0.441 (inactive) | -0.000374 (active) | 0.0054 (inactive) | inactive | 23.5% (inactive) |
| CCc1nc(N2CCN(C(=O)c3ccccc3)CC2)c(C#N)c2c1COC(C)(C)C2 | 548 | 2% (inactive) | -77.4% (inactive) | 113 | -0.584 | 0.135 | 0.894 | 3.42% (inactive) | -0.474 (inactive) | 6.5e-05 (inactive) | 0.00455 (inactive) | inactive | 5.51% (inactive) |
| CC(C)(C)c1cc(-c2ccco2)c(C#N)c(SCC#N)n1 | 685 | 6.9% (inactive) | -48.1% (inactive) | 116 | 0.036 | 0.336 | 0.596 | -9.53% (inactive) | -0.442 (inactive) | -7.2e-05 (inactive) | 0.0081 (inactive) | inactive | -12.6% (inactive) |
| O=C(O)c1cc2cccc(S(=O)(=O)N3CCOCC3)c2cc1O | 655 | -1.8% (inactive) | -122% (inactive) | 164 | -0.358 | 0.0278 | -2.77 | -9.66% (inactive) | -0.0405 (active) | -1e-05 (inactive) | 0.00567 (inactive) | inactive | -7.07% (inactive) |
| CCOc1ccc(S(=O)(=O)N(C)CCO)cc1-c1nc2c(C(C)(C)C)nn(C)c2c(=O)[nH]1 | 637 | 4.6% (inactive) | -94.9% (inactive) | 165 | 0.365 | 1.27 | -0.248 | 1.12% (inactive) | -0.484 (inactive) | -3.4e-05 (inactive) | 0.00687 (inactive) | inactive | 8.59% (inactive) |
| O=C(O)C1[C@H]2C(=O)N(Cc3cccs3)C[C@]23C=C[C@H]1O3 (some centres not stated) | 598 | -10.3% (inactive) | -12.8% (inactive) | 189 | 0.152 | 1.12 | -0.313 | 6.04% (inactive) | -0.481 (inactive) | -8e-05 (inactive) | 0.00643 (inactive) | inactive | -4.98% (inactive) |
| Cc1cccn2c(=O)c3cc(C(N)=S)c(=N)n(CCCOC(C)C)c3nc12 | 637 | -5.4% (inactive) | -92.7% (inactive) | 153 | 1.81 | -0.956 | -1.49 | 12.7% (inactive) | -0.447 (inactive) | -3.3e-05 (inactive) | 0.00286 (inactive) | inactive | 145% (active) |
| O=C(Cc1ccccc1)Nc1cccc(-c2nnc(-c3ccco3)o2)c1 | 665 | -8.6% (inactive) | 46.6% (inactive) | 188 | 0.0893 | 1.04 | 1.35 | -9.53% (inactive) | -0.485 (inactive) | -5.1e-05 (inactive) | 0.00851 (inactive) | inactive | -2.78% (inactive) |
| O=C(Nc1nnc(SCc2ccccc2F)s1)c1ccco1 | 600 | -10.3% (inactive) | -62.9% (inactive) | 109 | -0.259 | -0.419 | -0.101 | 5.35% (inactive) | -0.502 (inactive) | -5.2e-05 (inactive) | 0.00604 (inactive) | inactive | 39.5% (inactive) |
| Cn1c(=O)[nH]c(=O)c2c1nc(Br)n2CCSc1nnnn1-c1ccccc1 | 639 | 0.9% (inactive) | -40.4% (inactive) | 177 | -0.541 | -0.392 | 1.24 | 3.42% (inactive) | -0.384 (inactive) | -4e-05 (inactive) | 0.00586 (inactive) | inactive | 27.6% (inactive) |
| CCCn1nnc(NC(=O)c2cc(Br)cc(Br)c2OC)n1 | 391 | -1.7% (inactive) | -24.1% (inactive) | 127 | 0.877 | 0.738 | 0.427 | 20.2% (inactive) | -0.463 (inactive) | -0.000102 (inactive) | 0.00469 (inactive) | inactive | 8.4% (inactive) |
| CN1CCc2c(c3c(n2C)CCN(C)[C@@H]3c2cccnc2)[C@H]1c1cccnc1 | 406 | -15.1% (inactive) | -320% (inactive) | 159 | 0.329 | -0.347 | 0.296 | 15.4% (inactive) | -0.478 (inactive) | -5.4e-05 (inactive) | 0.00388 (inactive) | inactive; toxic | 5.73% (inactive) |
| CCCn1nc(Oc2nc(SC)nc(N(C)C)n2)ccc1=O | 340 | -6.1% (inactive) | -38% (inactive) | 91.9 | 1.7 | -0.0746 | -1.32 | 16.1% (inactive) | -0.491 (inactive) | 3.6e-05 (inactive) | 0.00516 (inactive) | inactive | -11.7% (inactive) |
| N#Cc1c(N2CCOCC2)nc(-c2ccco2)c2c1CCCC2 | 536 | -3% (inactive) | -19.5% (inactive) | 96.6 | 0.112 | 0.592 | -1.17 | -2.09% (inactive) | -0.412 (inactive) | -2e-05 (inactive) | 0.00398 (inactive) | inactive | 18.9% (inactive) |
| Cc1cc2c(c(=O)n1Cc1ccccn1)C(c1ccc3c(c1)OCO3)C(C#N)=C(N)O2 (configuration not stated) | 692 | -7.3% (inactive) | -44.9% (inactive) | 183 | 0.057 | 2.34 | 0.285 | -2.91% (inactive) | -0.451 (inactive) | -5.4e-05 (inactive) | 0.00525 (inactive) | inactive | 11.3% (inactive) |
| Cc1ccc(Cn2ncc3c(N4CCN(Cc5ccc(Cl)cc5)CC4)ncnc32)cc1 | 549 | 22.5% (active) | -21.2% (inactive) | 134 | -0.467 | 0.343 | 1.03 | 5.95% (inactive) | -0.368 (inactive) | -6.6e-05 (inactive) | 0.00938 (inactive) | inactive | 60.8% (active) |
| Cn1c(=O)c2c(nc(Oc3ccc4c(c3)OCO4)n2Cc2ccc(Br)cc2)n(C)c1=O | 619 | 8.1% (inactive) | -44% (inactive) | 123 | 0.319 | -0.507 | 0.317 | 7.93% (inactive) | -0.562 (inactive) | -3.8e-05 (inactive) | 0.00702 (inactive) | inactive | 29.5% (inactive) |
| O=C1c2ccccc2-c2onc3ccc(NCc4ccco4)c1c23 | 705 | -2.6% (inactive) | -23.9% (inactive) | 118 | 0.599 | -0.783 | 0.692 | 10.9% (inactive) | -0.14 (inactive) | 1.2e-05 (inactive) | 0.000102 (inactive) | active; no signal in gallbladder and intestine | -2.14% (inactive) |
